Assay results as given in ChEMBL document CHEMBL1155099, “Natural products in parallel synthesis: triazole libraries of nonactic acid” (2008).
The source made the active and inactive calls.

How the values were obtained:
Type in all cases: functional, organism-based
Bacillus subtilis = experiment: Antibacterial activity against Bacillus subtilis at 1 mM by almar blue dye reduction assay
Summary of the method: (§1)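 Single-point primary screen at 1 mM using Alamar Blue dye reduction as the growth read-out.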

Saccharomyces cerevisiae = experiment: Antifungal activity against Saccharomyces cerevisiae at 1 mM by almar blue dye reduction assay; summary of the method: as §1
Cryptococcus neoformans = experiment: Antifungal activity against Cryptococcus neoformans at 1 mM by almar blue dye reduction assay; summary of the method: as §1
Bacillus cereus = experiment: Antibacterial activity against Bacillus cereus at 1 mM by almar blue dye reduction assay; summary of the method: as §1
Candida albicans = experiment: Antifungal activity against Candida albicans at 1 mM by almar blue dye reduction assay; summary of the method: as §1
Escherichia coli = experiment: Antibacterial activity against Escherichia coli at 1 mM by almar blue dye reduction assay; summary of the method: as §1
Staphylococcus aureus = experiment: Antibacterial activity against Staphylococcus aureus at 1 mM by almar blue dye reduction assay; summary of the method: as §1
Pseudomonas aeruginosa = experiment: Antibacterial activity against Pseudomonas aeruginosa at 1 mM by almar blue dye reduction assay; summary of the method: as §1
Bacillus anthracis = experiment: Antibacterial activity against Bacillus anthracis at 1mM by almar blue dye reduction assay

Measured: Activity

COc1cccc(OCC#Cc2cn([C@H](C)C[C@@H]3CC[C@H]([C@@H](C)C(=O)N4CCCC4)O3)nn2)c1OC
inactive: all assays above

CC(C)NC(=O)[C@H](C)[C@H]1CC[C@@H](C[C@@H](C)n2cc(C#Cc3ccccc3)nn2)O1
inactive: all assays above

CC(C)CC#Cc1cn([C@H](C)C[C@@H]2CC[C@H]([C@@H](C)C(=O)N3CCCC3)O2)nn1
inactive: all assays above

C[C@H](CC1CCC([C@@H](C)C(=O)N(C)Cc2ccccc2)O1)n1cc(C#CCNC(=O)OCc2ccccc2)nn1 (single isomer, unassigned)
inactive: all assays above

CCCNC(=O)NCC#Cc1cn([C@H](C)CC2CCC([C@@H](C)C(=O)NC(C)C)O2)nn1 (single isomer, unassigned)
inactive: all assays above

C[C@H](C[C@@H]1CC[C@H]([C@@H](C)C(=O)N(C)Cc2ccccc2)O1)n1cc(C#CCN2CCOCC2)nn1
inactive: all assays above

CC(C)NC(=O)[C@H](C)[C@H]1CC[C@@H](C[C@@H](C)n2cc(C#CCN3CCC(c4ccccc4)CC3)nn2)O1
inactive: all assays above

C[C@H](CC1CCC([C@@H](C)C(=O)N2CCCC2)O1)n1cc(C#CCNC(=O)OCc2ccccc2)nn1 (single isomer, unassigned)
inactive: all assays above

CCN(CC)C(=O)[C@H](C)[C@H]1CC[C@@H](C[C@@H](C)n2cc(C#CCOc3ccc(OC)cc3)nn2)O1
inactive: all assays above

C[C@H](C[C@@H]1CC[C@H]([C@@H](C)C(=O)N(C)Cc2ccccc2)O1)n1cc(C#CCN(C)C)nn1
inactive: all assays above

C[C@H](C[C@H]1CC[C@H]([C@@H](C)C(=O)N2CCCC2)O1)n1cc(C#CCN(C)C)nn1
inactive: all assays above

C[C@H](C[C@@H]1CC[C@H]([C@@H](C)C(=O)N2CCCC2)O1)n1cc(C#CCN(C)CCc2ccccc2)nn1
inactive: all assays above

CCOC(=O)C#Cc1cn([C@H](C)CC2CCC([C@@H](C)C(=O)NC(C)C)O2)nn1 (single isomer, unassigned)
inactive: all assays above

C[C@H](CC1CCC([C@@H](C)C(=O)N2CCN(CC3CCCO3)CC2)O1)n1cc(C#CCNC(=O)OCc2ccccc2)nn1 (single isomer, unassigned)
inactive: all assays above

C[C@H](C[C@@H]1CC[C@H]([C@@H](C)C(=O)N2CCN(CC3CCCO3)CC2)O1)n1cc(C#CCC2CCCC2)nn1 (stereo partly specified)
inactive: all assays above

COc1cccc(OCC#Cc2cn([C@H](C)C[C@@H]3CC[C@H]([C@@H](C)C(=O)NC(C)C)O3)nn2)c1OC
inactive: all assays above

C[C@H](C[C@@H]1CC[C@H]([C@@H](C)C(=O)N(C)Cc2ccccc2)O1)n1cc(C#CCOc2ccc(Br)cc2)nn1
inactive: all assays above

C[C@H](C[C@@H]1CC[C@H]([C@@H](C)C(=O)N2CCCC2)O1)n1cc(C#Cc2ccccc2)nn1
not listed: Saccharomyces cerevisiae
inactive: all other assays above
